Columns and labels:
[1] = Antiproliferative activity against human HEp-3 cells after 72 hrs by MTT assay; format: functional
Method in brief: (§1)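 Cells cultured at 37 °C, 5% CO₂ in medium with 10% FBS and penicillin/streptomycin, used within 12-20 passages. Seeded at 2.5×10^3 cells/well for 24 h, then compound added from DMSO stocks at 200-fold final concentration (final DMSO 0.5% v/v). After 72 h, 0.5 mg/mL MTT for 3 h, formazan dissolved in DMSO, A570 read. IC50 from sigmoidal fit; three independent determinations.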

[2] = tested on: MCF7; assay: Antiproliferative activity against human MCF7 cells after 72 hrs by MTT assay; format: functional; settings: MCF7, 72 h; method in brief: as §1
[3] = Selectivity index, ratio of IC50 for human BJ cells to IC50 for human BJ cells transformed with hTert, small t, shRNAs against p53 and pRb and H-RasV12-ER; format: functional
Method in brief: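 Normal BJ fibroblasts and transformed BJ fibroblasts were grown at 37 °C in 5% CO₂ with 10% FBS, seeded at 2.5×10^3 cells/well for 24 h, then treated for 72 h at 0.5% v/v final DMSO. MTT at 0.5 mg/mL was added for 3 h, formazan was dissolved in DMSO and absorbance read at 570 nm. IC50 came from sigmoidal fits of three independent determinations. The index is normal-cell IC50 over transformed-cell IC50.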

[4] = tested on: HeLa; assay: Induction of autophagy in human HeLa cells assessed as increase in LC3-2 to LC3-1 ratio at 0.625 uM after 6 hrs by immunoblot analysis relative to control; format: functional
Method in brief: (§2)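 HeLa cells were exposed for 6 h to the compound at 0.625, 1.25, 2.5, 5 or 10 µM, or to DMSO. Cells were lysed in 1% Triton buffer (pH 8.0) with protease and phosphatase inhibitors. Lysates were resolved by 14% SDS-PAGE and immunoblotted for LC3, with β-actin probed. The LC3-II/LC3-I band-intensity ratio was expressed relative to the DMSO control.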

[5] = tested on: Salmonella typhimurium; assay: Genotoxicity in Salmonella typhimurium TA98 after 48 hrs in presence of S9 fraction by Ames test; format: toxicity, organism-based; settings: salmonella enterica subsp. enterica serovar typhimurium, s9, 48 h
[6] = tested on: HT-29; assay: Antiproliferative activity against human HT-29 cells after 72 hrs by MTT assay; format: functional; settings: HT-29, 72 h; method in brief: as §1
[7] = tested on: MKN-45; assay: Antiproliferative activity against human MKN45 cells after 72 hrs by MTT assay; format: functional; settings: MKN-45, 72 h; method in brief: as §1
[8] = Antiproliferative activity against human NCC59 cells after 72 hrs by MTT assay; format: functional; method in brief: as §1
[9] = tested on: SNU1; assay: Antiproliferative activity against human SNU1 cells after 72 hrs by MTT assay; format: functional; settings: SNU1, 72 h; method in brief: as §1
[10] = tested on: HeLa; assay: Antiproliferative activity against human HeLa cells after 72 hrs by MTT assay; format: functional; method in brief: as §1
[11] = tested on: HCT-116; assay: Antiproliferative activity against human HCT116 cells after 72 hrs by MTT assay; format: functional; settings: HCT-116, 72 h; method in brief: as §1
[12] = Antiproliferative activity against human SNU1750 cells after 72 hrs by MTT assay; format: functional; method in brief: as §1
[13] = Intrinsic clearance in pooled male rat liver microsomes assessed per mg protein at 3 uM preincubated for 5 mins followed by NADPH addition measured after 45 mins by LC-MS/MS method; format: ADME, microsome; settings: read-out: CLH
Method in brief: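 Pooled female or male rat liver microsomes (0.3 mg protein/mL) with substrate at final 3 μM in 0.1 M phosphate pH 7.4. Pre-incubated 5 min at 37 °C, then started with NADPH (final 1 mM). Sampled at 0–45 min in triplicate, quenched with cold acetonitrile plus internal standard. Parent measured by LC-MS/MS. Midazolam as positive control; no-NADPH negative control.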

[14] = tested on: MDA-MB-231; assay: Antiproliferative activity against human MDA-MB-231 cells after 72 hrs by MTT assay; format: functional; settings: MDA-MB-231, 72 h; method in brief: as §1
[15] = Antiproliferative activity against human ARPE19 cells after 72 hrs by MTT assay; format: cell-based; settings: ARPE-19 cells; method in brief: as §1
[16] = tested on: HeLa; assay: Induction of autophagy in human HeLa cells assessed as increase in LC3-2 to LC3-1 ratio at 10 uM after 6 hrs by immunoblot analysis relative to control; format: functional
Method in brief: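 HeLa cells exposed 6 h to test agent (0.625–10 μM series) or chloroquine (1.25–100 μM series) vs DMSO; lysed in 1% Triton buffer (25 mM Tris pH 8.0, 150 mM NaCl, DTT, protease/phosphatase inhibitors), 14% SDS-PAGE, immunoblot with anti-LC3, anti-pH3(Ser10), β-actin loading. LC3-II/LC3-I band intensity ratio expressed relative to DMSO control.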

[17] = tested on: HCT-15; assay: Antitumor activity against human HCT15 cells xenografted in BALB/c athymic nu/nu mouse assessed as tumor growth inhibition at 20 mg/kg, ip bid administered 12 days relative to control; format: functional; settings: HCT-15, ip, 288 h, read-out: TGI
Method in brief: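 Female BALB/c nu/nu mice (5-7 weeks) given 5×10^6 HCT15 cells subcutaneously in flank. At 100–300 mm³, randomized into groups of 6. Dosed IP twice daily for 12 days at 20 mg/kg in 10% DMSO, 50% PEG400, deionized water pH 5.0, vs vehicle. Tumor volumes tracked; mean ± SEM, two-way ANOVA vs vehicle.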

[18] = Antiproliferative activity against human SGCC-GC38 cells after 72 hrs by MTT assay; format: functional; method in brief: as §1
[19] = tested on: hTERT-BJ; assay: Induction of autophagy in human hTERT-BJ cells transformed with hTert, small t, shRNAs against p53 and pRb and H-RasV12-ER assessed as increase in LC3-2 to LC3-1 ratio at 5 uM after 24 hrs by immunoblot analysis relative to control; format: functional
Method in brief: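 Fully transformed BJ fibroblasts (hTert, small t, shRNAs to p53 and pRb, H-RasV12-ER) grown at 37 °C, 5% CO2 in 10% FBS medium; treated 24 h at 5 μM. Triton lysis, 14% SDS-PAGE, LC3 immunoblot; LC3-II/LC3-I band ratio relative to DMSO-treated control, under 2-fold induction deemed insignificant.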

[20] = Antiproliferative activity against human WI38 cells after 72 hrs by MTT assay; format: cell-based; settings: WI-38 cells; method in brief: as §1
[21] = tested on: SNU-449; assay: Antiproliferative activity against human SNU449 cells after 72 hrs by MTT assay; format: functional; settings: SNU-449, 72 h; method in brief: as §1
[22] = tested on: TAMH; assay: Antiproliferative activity against mouse TAMH cells at 50 uM after 72 hrs by MTT assay; format: cell-based
[23] = Antiproliferative activity against human SNU216 cells after 72 hrs by MTT assay; format: functional; settings: SNU-216, 72 h; method in brief: as §1
[24] = tested on: Huh-7; assay: Antiproliferative activity against human HuH7 cells after 72 hrs by MTT assay; format: functional; settings: Huh-7, 72 h; method in brief: as §1
[25] = Antiproliferative activity against human Ist1 cells after 72 hrs by MTT assay; format: functional; method in brief: as §1
[26] = tested on: HeLa; assay: Induction of autophagy in human HeLa cells assessed as increase in LC3-2 to LC3-1 ratio at 5 uM after 6 hrs by immunoblot analysis relative to control; format: functional; method in brief: as §2
[27] = tested on: AZ-521 cell line; assay: Antiproliferative activity against human AZ-521 cells after 72 hrs by MTT assay; format: functional; settings: AZ-521, 72 h; method in brief: as §1
[28] = tested on: HGC-27; assay: Antiproliferative activity against human HGC27 cells after 72 hrs by MTT assay; format: functional; settings: HGC-27, 72 h; method in brief: as §1

N#C/C(=C\c1cccc2cnccc12)c1c[nH]c2ccccc12
GI50 [1]: 3700 nM | GI50 [2]: 1200 nM | Ratio IC50 [3]: 8.5 | fold change (FC) [4]: 1 | Activity [5]: Non-Toxic | GI50 [6]: 900 nM | GI50 [7]: 1000 nM | GI50 [8]: 900 nM | GI50 [9]: 900 nM | GI50 [10]: 1400 nM | GI50 [11]: 1800 nM | GI50 [12]: 700 nM | microsomal CLint at 3 µM [13]: 299 µL/min/mg | GI50 [14]: 1100 nM | GI50 at 72 h [15]: > 10000 nM | fold change (FC) [16]: 4.3 | inhibition in vivo at 20 mg/kg [17]: 74% | GI50 [18]: 1900 nM | fold change (FC) [19]: 5 | GI50 at 72 h [20]: 3400 nM | GI50 [21]: 2300 nM | Activity [22]: 57.3% | GI50 [23]: 1900 nM | GI50 [24]: 1200 nM | GI50 [25]: 2200 nM | fold change (FC) [26]: 4.3 | GI50 [27]: 2400 nM | GI50 [28]: 1200 nM

From ChEMBL document CHEMBL4270554, “Discovery of the cancer cell selective dual acting anti-cancer agent (Z)-2-(1H-indol-3-yl)-3-(isoquinolin-5-yl)acrylonitrile (A131)” (Eur J Med Chem, 2018)
